Laboratory results as given in ChEMBL document CHEMBL1155077, “Kinesin spindle protein (KSP) inhibitors. 9. Discovery of (2S)-4-(2,5-difluorophenyl)-n-[(3R,4S)-3-fluoro-1-methylpiperidin-4-yl]-2-(hydroxymethyl)-N-methyl-2-phenyl-2,5-dihydro-1H-pyrrole-1-carboxamide (MK-0731) for the treatment of taxane-refractory cancer” (J Med Chem, 2008).
Activity calls are given as the source filed them.

Assays:
A2780 = test: Inhibition of tumor growth in human A2780 cells xenografted clr:NU/NU-nuBR mouse assessed as change in tumor volume at 100 mg/kg, sc administered q4d x 3 dosing schedule
[1] = Volume of distribution at steady state in rat at 1 mg/kg, iv; type: ADME, organism-based; set-up: dose 1 mg/kg, route intravenous; details: in vivo, read-out: Vdss
KB-v [2] = test: Inhibition of tumor growth in human KB-v cells expressing MDR1 xenografted clr:NU/NU-nuBR mouse assessed as change in tumor volume at 20 mg/kg, ip administered qd x 5 dosing schedule relative to control; type: functional, organism-based; set-up: dose 20 mg/kg
Summary of the method: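 Nude mice bearing contralateral sc KB-3-1 (2.5 million) and KB-v-1 (9 million) flank tumors, 250-500 mm³ at day 13-14, groups of 10-12. Paclitaxel 20 mg/kg/day ip in ethanol/Cremophor/saline (10:10:80), qd × 5. Volumes by calipers, (W² × L)/2, change from initial; % T/C versus control.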

[3] = Induction of apoptosis in human […] cells assessed as caspase 3 activation after 48 hrs by fluorescent assay; type: functional, cell-based
Summary of the method: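 A2780 cells seeded 20 000/well, grown overnight, then treated in triplicate 48 h with vehicle or compound, 300 to 0.415 nM (7-point, 3-fold series), 0.1% DMSO final.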

KB-v [4] = test: Inhibition of tumor growth in human KB-v cells expressing MDR1 xenografted clr:NU/NU-nuBR mouse assessed as change in tumor volume at 40 mg/kg, sc administered qd x 1 dosing schedule relative to control
[5] = Inhibition of human KSP in presence of 30% mouse serum
Summary of the method: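 KSP ATPase assay as the primary one (0.25 nM KSP motor domain, microtubules, 1 mM ATP, pH 6.8, 3 h at RT, quinaldine red phosphate read-out), run with 30% mouse serum dialysed against reaction buffer (12-14 kDa cutoff). Mean of at least 3 experiments unless noted.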

SMILES: CN1CC[C@H](N(C)C(=O)N2CC(c3cc(F)ccc3F)=C[C@@]2(CO)c2ccccc2)[C@H](F)C1
- Activity (A2780): Active
- Vd [1]: 3 L/kg
- Activity (KB-v [2]): inactive
- EC50 [3]: 0.0027 µM
- Activity (KB-v [4]): Active
- IC50 [5]: 0.0291 µM
